Sampled rows, rich in hits. Any-hit rate of the full collection: about 3.1%.
KCNQ1 pot: human KCNQ1 channel potentiation or activation; P51787; CHO-K1 KCNQ1, thallium flux FluxOR fluorescence; active compounds read high; B-score at 10 µM; actives 0.35% (n = 310,000);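 active means fluorescence ratio B-score, a plate-corrected score, at least three library SD, with initial intensity B-score within 5 SD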
Target sequence (P51787 whole entry, looked up): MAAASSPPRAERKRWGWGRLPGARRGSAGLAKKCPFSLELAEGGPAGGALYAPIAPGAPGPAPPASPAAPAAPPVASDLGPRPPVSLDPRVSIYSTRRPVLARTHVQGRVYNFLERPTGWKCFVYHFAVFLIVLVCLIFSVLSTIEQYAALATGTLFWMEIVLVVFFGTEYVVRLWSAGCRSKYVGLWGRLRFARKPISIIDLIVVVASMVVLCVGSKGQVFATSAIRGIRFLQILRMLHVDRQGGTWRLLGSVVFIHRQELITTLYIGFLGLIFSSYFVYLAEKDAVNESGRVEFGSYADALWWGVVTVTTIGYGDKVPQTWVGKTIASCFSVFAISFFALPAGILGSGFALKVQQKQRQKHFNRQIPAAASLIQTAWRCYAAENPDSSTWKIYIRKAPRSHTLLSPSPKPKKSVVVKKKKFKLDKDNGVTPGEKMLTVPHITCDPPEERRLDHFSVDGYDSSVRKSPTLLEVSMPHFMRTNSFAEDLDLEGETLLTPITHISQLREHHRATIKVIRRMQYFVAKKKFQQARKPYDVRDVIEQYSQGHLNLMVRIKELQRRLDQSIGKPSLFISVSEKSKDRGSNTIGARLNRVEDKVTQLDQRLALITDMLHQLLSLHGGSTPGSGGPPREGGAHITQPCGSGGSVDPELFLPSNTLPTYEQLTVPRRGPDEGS
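Assay system: stable KCNQ1 CHO-K1 line; medium: assay buffer, equal DMSO in all wells; timing: 90 min dye loading and 20 min compound exposure, both at room temperature; technique: kinetic FluxOR thallium fluorescence, 10-s 1-Hz baseline, 110-s post-stimulus read; read-out basis: B score of baseline-normalized fluorescence ratio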
hERG rescue: compounds protecting human hERG from proarrhythmic drug block; Q12809; CHO-hERG, FluxOR thallium flux, dofetilide IC70 present; activation (rescue from dofetilide block), less the hit threshold, % at 10 µM; actives 0.51% (n = 310,000);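 active means activation above the mean of controls blocked by dofetilide plus 5 SD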;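 further: thallium influx through hERG after potassium depolarization seen as dye fluorescence rise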
KCNQ1 inh: inhibitors of human KCNQ1 potassium channel | actives 1.3% (n = 310,000) | B-score at 10 µM | CHO-K1 KCNQ1, FluxOR thallium flux fluorescence; active compounds read high | AID 2642;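 active means compounds whose thallium flux B-score, printed positive for inhibition, exceeds three library SD while starting fluorescence stays within three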;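 further: channel opened by potassium depolarization with thallium stimulus after 20 min compound exposure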
KCNK9 inh: inhibitors of human KCNK9 two-pore domain potassium channel; Q9NPC2; HEK293 KCNK9, FluxOR thallium flux fluorescence; active compounds read low; B-score at 10 µM; actives 1.2% (n = 310,000); AID 488922;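 active means ratio B-score over 3 SD below the library mean, with starting fluorescence within 5 SD of its mean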;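 further: negative B-score means less thallium flux so channel inhibition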
KCNK3 block: human KCNK3 channel inhibition, primary screen. O14649. CHO-KCNK3 thallium flux, FluxOR fluorescence; active compounds read low. B-score at 10 µM. actives 0.84% (n = 340,000). AID 602410;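 active means B-score under library mean minus 4 SD, starting fluorescence ratio at most library mean plus 5 SD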;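 further: more negative B-score means stronger inhibition of thallium flux through KCNK3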
KCNK9 inh conf: confirmation of human KCNK9 potassium channel inhibitors. shares compounds with KCNK9 inh. AID 492992. HEK293 KCNK9 cells, FluxOR thallium flux fluorescence. inhibition, % at 10 µM. actives 43% (n = 4,900);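 active means thallium signal inhibited by more than 5 SD of the compound-free buffer control wells, on both duplicate plates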;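 further: 0% = assay buffer control wells without compound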
Kir21 sel: selectivity of KCNK9 modulators against mouse Kir2.1; shares compounds with KCNK9 inh; Kir2.1 cells, FluxOR thallium flux fluorescence; inhibition, % at 10 µM; actives 4% (n = 4,900); AID 492993;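 active means thallium signal drop more than 5 SD beyond the mean of the no-compound control wells, seen in both duplicate plates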;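 further: signal is fluorescence rise after thallium addition divided by baseline fluorescence; plate controls were assay buffer only for no effect and full block by chlorpromazine control for full effect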
KCNK9 uninduced: second counter-screen for KCNK9 modulators: effect in non-induced cells | shares compounds with KCNK9 inh | inhibition, % at 10 µM | non-induced KCNK9-HEK293, FluxOR thallium flux | actives 40% (n = 4,900);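 active means thallium signal drop beyond 5 SD of the untreated control mean, on both duplicate plates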;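 further: plate controls were buffer only IC0 wells for no effect and SID17386958 at its maximal inhibitory level for full effect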
KCNK3 inh conf: confirmation of human KCNK3 two-pore domain potassium channel inhibitors; AID 651638; shares compounds with KCNK3 block; CHO-KCNK3 thallium flux, FluxOR fluorescence; 0% buffer, 100% carvedilol maximal block; actives 99% (n = 2,400); ratio percent of control, % at 10 µM;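 active means ratio percent of control, averaged over triplicates, above buffer control mean plus 5 SD, cut at about 64% in these data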;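 further: ratio is the fluorescence rise from min to max over baseline after thallium stimulus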
KCNK3 noninduced: activity in cells without induced KCNK3 expression; shares compounds with KCNK3 block; thallium flux ratio (lower = more inhibition) at 10 µM; actives 40% (n = 2,400); non-induced KCNK3 parental cells, FluxOR thallium flux; active compounds read low;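 active means thallium flux ratio, averaged over three wells, more than 5 SD below the buffer control mean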;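 further: host cells are CHO cells without KCNK3 induction; ratio is peak minus trough fluorescence over baseline then normalized to buffer controls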
The depositor's hits bear a star; i = inactive; · = no result shown.

SMILES	KCNQ1 pot	hERG rescue	KCNQ1 inh	KCNK9 inh	KCNK3 block	KCNK9 inh conf	Kir21 sel	KCNK9 uninduced	KCNK3 inh conf	KCNK3 noninduced
N#CCC(=O)Nc1ccc(C(=O)OCc2ccccc2Oc2ccccc2)cc1	i	-14	i	-11*	-10*	58%*	i	25%*	115*	0.15*
Clc1ccc(-n2cccc2CN2CCc3c([nH]c4ccccc34)C2c2ccccn2)nc1 (stereo not drawn)	i	-25	i	-8.5*	-10*	38%*	i	25%*	125*	0.14*
COc1ccccc1-c1cc(C(=O)N2CCOCC2)no1	i	-7	i	i	i	·	·	·	·	·
O=C(/C(N=Nc1cccc(C(F)(F)F)c1)=C(/O)c1cccs1)C(F)(F)F	i	-15	10*	-8.8*	i	i	i	i	67*	i
CC1=NN(C(=O)COc2cc(C)ccc2C(C)C)C(O)(c2ccccc2)C1 (stereo not drawn)	i	-11	i	-15*	-9.8*	58%*	i	38%*	120*	0.16*
O=C(c1c(F)cccc1F)N(C1CCCCC1)C1CCCCC1	i	-6	i	-12*	-12*	68%*	i	28%*	133*	0.12*
CCOc1cc(-c2nc(-c3ccccc3)c(-c3cc([N+](=O)[O-])ccc3C)[nH]2)ccc1O	i	-16	7*	-12*	-9.6*	56%*	i	i	124*	0.12*
COc1ccc(C(=O)/C=C/c2ccc(OC)c(COc3ccc(F)cc3)c2)cc1	i	-5	i	-13*	-10*	66%*	i	33%*	129*	0.15*
CCc1c(C)nc2cc(-c3cc(OC)cc(OC)c3)nn2c1N1CCCC1	i	-4	i	-11*	-9.8*	58%*	i	26%*	100*	i
COc1ccc(NC(=O)N(CCc2ccccc2)Cc2cc3c(C)cc(C)cc3[nH]c2=O)cc1	i	-16	i	i	i	i	i	i	·	·
COCCN(C(=S)Nc1cccc(C)c1)C(C)c1cccs1 (stereo not drawn)	i	-3	i	i	i	·	·	·	·	·
COc1c(S(=O)(=O)N2CCN(C(=O)c3ccco3)CC2)ccc(Cl)c1Cl	i	-5	i	i	i	·	·	·	·	·
CN(C)CCCNc1nc(-c2ccccc2)nc2ccccc12	i	-10	i	i	i	·	·	·	·	·
CCN(c1ccc(OC)cc1)S(=O)(=O)c1cc(-c2cc(C)no2)ccc1C(C)C	i	-8	i	-16*	-9.2*	60%*	i	38%*	121*	0.14*
CC(C)Oc1cccc(C(=O)C2CCCN(C(=O)c3ccsc3)C2)c1 (stereo not drawn)	i	-11	i	i	i	i	i	i	·	·
COc1ccccc1N1CCN(C(=O)COc2cc(C)cc(C)c2)CC1	i	-13	i	i	i	·	·	·	·	·
CC(C)OC(=O)COc1ccc(-c2ccccc2)cc1	i	-5	i	-9.2*	-11*	i	i	i	97*	i
Nc1nonc1-n1nnc(C(=O)N/N=C/c2ccc(Cl)cc2Cl)c1CN1CCCC1	i	-3	i	i	i	·	·	·	·	·
CC(Oc1ccc(Cl)cc1)c1ccnn1S(=O)(=O)c1ccc(Cl)cc1 (stereo not drawn)	i	-12	i	-15*	-13*	58%*	44%*	58%*	114*	0.16*
CCC1(CC)NC(=O)N(CC(=O)OCc2nc3cc(C(=O)OC)ccc3c(=O)[nH]2)C1=O	·	·	·	·	i	·	·	·	·	·

Screening data from PubChem.
